The record followed here is ChEMBL document CHEMBL1129379, “Heterocyclic ureas: inhibitors of acyl-CoA:cholesterol O-acyltransferase as hypocholesterolemic agents” (J Med Chem, 1996).

Test [1] deals with O-acyltransferase (Oryctolagus cuniculus, UniProt G1SFD9). The test can be described thus: (§1) Acyl coenzyme A:cholesterol acyltransferase 1 inhibition in vitro measured in rabbit intestinal microsomes. Further details: species or system Intestine.
In test [2] the target is T1, Sterol O-acyltransferase 1 (Rattus norvegicus) (UniProt O70536).
T1 sequence (whole entry): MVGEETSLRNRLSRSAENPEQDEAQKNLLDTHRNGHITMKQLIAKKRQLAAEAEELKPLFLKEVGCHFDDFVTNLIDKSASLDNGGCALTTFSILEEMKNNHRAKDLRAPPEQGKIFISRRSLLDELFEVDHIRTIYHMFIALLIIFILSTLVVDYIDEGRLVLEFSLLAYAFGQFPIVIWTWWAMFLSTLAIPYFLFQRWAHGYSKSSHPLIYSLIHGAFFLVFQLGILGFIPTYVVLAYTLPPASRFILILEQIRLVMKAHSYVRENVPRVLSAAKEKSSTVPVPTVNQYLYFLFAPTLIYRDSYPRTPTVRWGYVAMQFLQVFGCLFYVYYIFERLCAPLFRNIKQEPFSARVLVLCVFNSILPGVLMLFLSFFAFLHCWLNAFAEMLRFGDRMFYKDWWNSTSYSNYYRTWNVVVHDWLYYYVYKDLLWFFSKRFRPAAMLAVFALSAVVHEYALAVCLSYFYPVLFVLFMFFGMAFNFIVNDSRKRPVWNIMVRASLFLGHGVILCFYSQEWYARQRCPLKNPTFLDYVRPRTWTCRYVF
Briefly: Percent change in plasma total cholesterol in an acute cholesterol-fed rat model of hypercholesterolemia, dose at 30 mg/kg. Format: functional, organism-based. Also on record: dose 30 mg/kg.

Test [3] concerns the target T1, Sterol O-acyltransferase 1 (Rattus norvegicus). Briefly: Percent change in plasma total cholesterol in an acute cholesterol-fed rat model of hypercholesterolemia, dose at 3 mg/kg. It counts as functional, organism-based. Further details: dose 3 mg/kg.
The target is the same in test [4]. Briefly: Percent change in plasma TC in the chronic C-fed rat model of pre-established hypercholesterolemia. Dose at 30 mg/kg. Further details: dose 30 mg/kg. It counts as functional, organism-based. In a few lines: (§2)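 Chronic rat model of pre-established hypercholesterolemia: 1 week on high-cholesterol diet, then compound dosed orally once daily for 1 week. Plasma total cholesterol, HDL-C and non-HDL-C expressed as percent change versus control; p < 0.05 flagged.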

Test [5] has as its system Rattus norvegicus. The test can be described thus: Percent change in HDL-C,Dose at 30 mg/kg. It counts as functional. In a few lines:
as §2

Test [6] relates to Rattus norvegicus. Briefly: Percent change in non-HDL-C Dose at 30 mg/kg. Format: functional. In a few lines: as §2
In test [7] the test system is Rattus norvegicus. Briefly: Percent change in HDL-CDose at 30 mg/kg. Format: functional. In a few lines: as §2
Test [8] deals with T2, Acyl-CoA:cholesterol acyltransferase (Oryctolagus cuniculus) (UniProt Q95214).
T2 sequence (whole entry): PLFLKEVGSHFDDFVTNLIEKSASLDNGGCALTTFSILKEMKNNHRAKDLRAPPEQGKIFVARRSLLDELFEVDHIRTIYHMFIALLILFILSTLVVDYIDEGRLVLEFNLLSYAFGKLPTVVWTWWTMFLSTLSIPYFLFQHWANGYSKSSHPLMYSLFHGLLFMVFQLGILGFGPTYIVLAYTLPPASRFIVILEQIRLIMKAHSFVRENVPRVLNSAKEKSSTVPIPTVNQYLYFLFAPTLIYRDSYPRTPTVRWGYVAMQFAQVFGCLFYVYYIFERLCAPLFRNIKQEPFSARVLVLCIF
The description is as §1. The following applies: Intestine, concentration not given here. The gist of the method: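 ACAT activity in intestinal microsomes from cholesterol-fed rabbits, measured by incubation with 14C-labeled oleoyl-CoA; IC50 is the micromolar concentration giving 50% inhibition of enzyme activity.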

Turning to `CCCCCCCCCCCCn1ncnc1NC(=O)Nc1c(C(C)C)cccc1C(C)C`, half-maximal inhibition in test [1] (IC50) was put at 250 nM. For the same molecule, the Delta TC in test [2] is -36%.
Consider `CCCCCCCCCCCCn1nnnc1NC(=O)Nc1c(C(C)C)cccc1C(C)C`, for which, in test [1], the IC50 worked out at 210 nM. The Delta TC in test [3] is -45%; in test [2] it was -57%.
On the same counts, the results for `CCCCCCCCCCCCN1NN=C(NC(=O)Nc2c(OC)cc(OC)cc2OC)N1` are 66 nM, -69% and -75%.
`CCCCCCCCCc1nnc(NC(=O)Nc2c(C(C)C)cccc2C(C)C)s1` had an IC50 in test [1] of 150 nM. Further, the Delta TC in test [2] was -39%.
For the molecule `CCCCCCCCCCn1nnnc1NC(=O)Nc1c(C(C)C)cccc1C(C)C`, the Delta TC is -22% in test [3] and -65% in test [2].
On to `CCCCCCCCCCCCc1cc(NC(=O)Nc2c(C(C)C)cccc2C(C)C)on1`, for which the half-inhibitory concentration (IC50) in test [1] was 19 nM. Further, the values for the Delta TC in test [4], in test [3] and in test [2] were -56%, -58% and -61%, respectively. In addition, the “Delta HDL-C” value in test [5] was determined as 100%. In addition, the Non-HDL-C in test [6] was -68%.
For `CCCCCCCCCCCCCc1cc(NC(=O)Nc2c(C(C)C)cccc2C(C)C)on1`, the IC50 in test [1] amounted to 13 nM. For the same molecule, the Delta TC was -53% in test [4], -51% in test [3] and -62% in test [2]. In test [7], the “Delta HDL-C” value is 111%. For the same molecule, the Non-HDL-C in test [6] is reported as -65%.
For the molecule `CCCCCCCCCCCCCc1nnc(NC(=O)Nc2c(C(C)C)cccc2C(C)C)s1`, 36 nM corresponded to half-maximal inhibition in test [1] (IC50). For the same molecule, the Delta TC in test [2] is -46%.
Consider `CCCCCCCCCCCCCc1nnc(NC(=O)Nc2c(C(C)C)cccc2C(C)C)o1`, for which the IC50 in test [1] was determined as 18 nM. In addition, the Delta TC is -34% in test [3] and -62% in test [2].
Regarding `CCCCCCCCN1NN=C(NC(=O)Nc2c(C(C)C)cccc2C(C)C)N1`, it took 59 nM to reach half-maximal inhibition in test [1] (IC50). Also, the Delta TC is -24% in test [3] and -67% in test [2].
Take `CCCCN1NN=C(NC(=O)Nc2c(C(C)C)cccc2C(C)C)N1`: the midpoint of inhibition in test [1], the IC50, lay at 92 nM. In addition, in test [2], the Delta TC is -26%.
On the same counts, the results for `CCCCCCCCCCCCN1NN=C(CNC(=O)Nc2c(OC)cc(OC)cc2OC)N1` are 150 nM and -40%.
On the same counts, the results for `CC(C)c1cccc(C(C)C)c1NC(=O)Nc1nnn(CCCCCCCCCCCO)n1` are 32 nM and -28%.
Regarding `CCCCCCCCCCCCn1cnc(NC(=O)Nc2c(C(C)C)cccc2C(C)C)c1`, in test [1], inhibition was half-maximal at 35 nM (IC50).
In the case of `CC(C)c1cccc(C(C)C)c1NC(=O)NC1=NN(Cc2ccccc2)NN1`, it took 370 nM to reach half-maximal inhibition in test [1] (IC50). Moreover, the Delta TC in test [2] is -27%.
The like results for `CCCCCCCCCCCCCS(=O)(=O)c1n[nH]c(NC(=O)Nc2c(C(C)C)cccc2C(C)C)n1` were, in that order, 4700 nM and -11%.
On the same counts, the results for `CCCCCCCCCCCCc1coc(NC(=O)Nc2c(C(C)C)cccc2C(C)C)n1` are 63 nM and -55%.
In turn, `CCCCCCCCCCCCCCCCN1NN=C(NC(=O)Nc2c(C(C)C)cccc2C(C)C)N1` had an IC50 in test [1] of 57 nM. For the same molecule, the Delta TC in test [3] was -43%; in test [2], -67%.
The like results for `CCCCCCN1NN=C(NC(=O)Nc2c(C(C)C)cccc2C(C)C)N1` were, in that order, 73 nM, -21% and -59%.
`CC(C)=CCC/C(C)=C/Cn1nnc(NC(=O)Nc2c(C(C)C)cccc2C(C)C)n1` registered an IC50 in test [1] of 63 nM. Further, the Delta TC in test [2] was -27%.
`CCCCCCCCCCCCCSc1nnc(NC(=O)Nc2c(C(C)C)cccc2C(C)C)n1C(C)=O` returned an IC50 in test [1] of 680 nM. Besides, in test [2], the Delta TC was -21%.
`CCCCCCCCCCCCn1nnnc1NC(=O)Nc1c(OC)cc(OC)cc1OC`: the inhibition in test [8] was found to be 28%.
Take `CCCCCCCCCCCCCCc1cc(NC(=O)Nc2c(C(C)C)cccc2C(C)C)on1`: the IC50 in test [1] was 28 nM. Moreover, the Delta TC in test [4] was -16%; in test [3], -44%; in test [2], -64%. For the same molecule, the “Delta HDL-C” value in test [7] worked out at 16%. In addition, the Non-HDL-C in test [6] is on record as -18%.
For the molecule `CC(C)c1cccc(C(C)C)c1NC(=O)Nc1nnn[nH]1`, in test [1], the IC50 is over 10000 nM.
As to `CCCCCCCCCN1NN=C(NC(=O)Nc2c(C(C)C)cccc2C(C)C)N1`, in test [1], the IC50 came to 31 nM. The Delta TC is 1% in test [3] and -65% in test [2].
On the same counts, the results for `CCCCCCCCCCCN1NN=C(NC(=O)Nc2c(C(C)C)cccc2C(C)C)N1` are 9 nM, -63% and -70%.
`CCCCCCCCCCCc1nnc(NC(=O)Nc2c(C(C)C)cccc2C(C)C)s1` had an IC50 in test [1] of 39 nM. The Delta TC in test [2] was -61%.
On to `CC(C)c1cccc(C(C)C)c1NC(=O)Nc1nnn(CCCCCCCCCCCOC2CCCCO2)n1` (stereo not given), for which the IC50 in test [1] is 37 nM. For the same molecule, the Delta TC in test [3] is -28%; in test [2], -53%.
As to `CCCCCCCCCCN1NN=C(NC(=O)Nc2c(C(C)C)cccc2C(C)C)N1`, the concentration for half-maximal inhibition (IC50) in test [1] was 14 nM. In addition, the Delta TC in test [3] is -35%; in test [2], -62%.
`COC(=O)CCCCCCCCCCN1NN=C(NC(=O)Nc2c(C(C)C)cccc2C(C)C)N1`: the IC50 in test [1] was determined as 4700 nM. Also, the Delta TC in test [2] was -23%.
As to `CCCCCCCCCCCCn1cnnc1NC(=O)Nc1c(C(C)C)cccc1C(C)C`, in test [2], the Delta TC was -28%.
In turn, `CCCCCCCCCCc1sc(NC(=O)Nc2c(C(C)C)cccc2C(C)C)nc1C` yielded an IC50 in test [1] of 120 nM. The Delta TC in test [2] was -33%.
The like results for `CCCCCCCCCCCCC[S+]([O-])c1n[nH]c(NC(=O)Nc2c(C(C)C)cccc2C(C)C)n1` (stereo not given) were, in that order, 1700 nM and -6%.
For the molecule `CC(C)c1cccc(C(C)C)c1NC(=O)Nc1nn[nH]n1`, the Delta TC in test [2] was -19%.
On the same count and under the same terms, to `CCCCCCCCCCCCCSc1n[nH]c(NC(=O)Nc2c(C(C)C)cccc2C(C)C)n1` belongs 12%.
In turn, `CCCCCCCCCCCCc1n[nH]c(NC(=O)Nc2c(C(C)C)cccc2C(C)C)n1` gave an IC50 in test [1] of 4200 nM. Moreover, in test [2], the Delta TC came out at 12%.
In test [1], `CCCCCCCCCCCc1csc(NC(=O)Nc2c(C(C)C)cccc2C(C)C)n1` had an IC50 of 150 nM. Besides, in test [2], the Delta TC is -29%.
With `CCCCCCCCCCCCN1NN=C(CNC(=O)Nc2c(C(C)C)cccc2C(C)C)N1`, inhibition in test [1] was half-maximal at 12 nM (IC50). Moreover, the figures for the Delta TC in test [3] and in test [2] were -31% and -58%, respectively.
Molecule `CCCCCCCCCCCCn1cnc(NC(=O)Nc2c(C(C)C)cccc2C(C)C)n1` yielded an IC50 in test [1] of 120 nM. For the same molecule, the Delta TC in test [2] is -30%.

As usually defined, the IC50 is the concentration needed to halve the response being measured. Higher therefore signals lower potency. Broadly, the inhibition is the relative decrease from the control value, in per cent.
